Only some compounds are listed: those with a hit (about 2.4% of all), similar ones and a draw of the others.
Ins promoter up = MIN6 insulin promoter up-regulation | z-score at 5 µM | 190,000 compounds, 0.3% hits | AID 1625 | MIN6 insulin promoter-GFP reporter, high-content imaging; hits give high values;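 active means z-score above 3 at 5 µM with at least 500 cells counted in the well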
SR-BI DiI-HDL act = SR-BI HDL lipid transfer activation; CHO ldlA[mSR-BI] cells, DiI-HDL uptake fluorescence, 3 h; 100 = double the neutral-control signal; activation, % at 12.5 µM; 320,000 compounds, 0.096% hits; AID 504775;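 active means mean replicate activation of at least 60% and every replicate at or above 60%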
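Test system: SR-BI-overexpressing, LDLR-lacking CHO cells. Measured by: DiI fluorescence, bottom read. Medium: Ham's F12 with 0.5% BSA, HEPES 25 mM, pH 7.4. Timing: 3 h uptake period with compound, 37 °C.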
SR-BI HDL uptake = mouse SR-BI HDL lipid transfer inhibition. Q61009. ldlA[mSR-BI] CHO cells, DiI-HDL uptake fluorescence, 3 h. inhibition, % at 12.5 µM. 320,000 compounds, 0.96% hits. AID 488896;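 active means mean replicate inhibition of at least 70% and a set share of replicates each scoring 70 or more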
Calb FLC = C. albicans growth modulation with fluconazole | 300,000 compounds, 0.57% hits | growth inhibition, % (concentration not given with the values) | C. albicans CaCi-2 + fluconazole, Alamar Blue growth, 48 h;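 active means growth inhibition above about 58% in most replicates, limit read from the data, passing the limit was not always enough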;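 further: all wells also contain fluconazole at 8 µg/ml as a sub-toxic cotreatment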
MIN6 prolif = MIN6 beta-cell proliferation induction | 330,000 compounds, 0.29% hits | proliferation, % at 10 µM | MIN6 cells proliferation, ATPlite luminescence, 48 h; cells starved in 0.2% serum; 100% = growth in 10% serum;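 active means compounds whose signal lies at least 3.5 SD above the mean of all wells on their plate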
m5-HT2A agonist = activates the mouse 5-HT2A serotonin receptor; CHO-K1 mHTR2A beta-arrestin complementation, luminescence; percent of 30 µM serotonin response; activation, % at 7.6 µM; 360,000 compounds, 0.66% hits; AID 624169;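 active means activation above a run cutoff, the mean activation of all tested compounds plus 3 SD, cut at about 14% in these data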
Target sequence (P35363 whole entry, looked up): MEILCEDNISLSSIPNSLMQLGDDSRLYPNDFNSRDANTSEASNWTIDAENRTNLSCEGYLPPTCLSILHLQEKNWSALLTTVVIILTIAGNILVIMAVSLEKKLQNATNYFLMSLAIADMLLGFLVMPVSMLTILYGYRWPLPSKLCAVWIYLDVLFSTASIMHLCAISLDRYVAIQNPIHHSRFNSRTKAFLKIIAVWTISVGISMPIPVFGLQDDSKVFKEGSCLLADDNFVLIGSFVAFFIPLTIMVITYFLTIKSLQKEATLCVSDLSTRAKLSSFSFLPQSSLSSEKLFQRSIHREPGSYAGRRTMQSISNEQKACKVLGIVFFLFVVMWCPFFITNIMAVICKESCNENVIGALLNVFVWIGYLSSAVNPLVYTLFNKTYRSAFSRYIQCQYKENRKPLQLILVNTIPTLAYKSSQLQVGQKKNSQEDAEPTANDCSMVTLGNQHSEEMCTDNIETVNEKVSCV
Hits are given with their value; 0 = inactive; ? = inconclusive; - = no result given.

SMILES | Ins promoter up | SR-BI DiI-HDL act | SR-BI HDL uptake | Calb FLC | MIN6 prolif | m5-HT2A agonist
Cc1ccc(C(=O)NNC(=O)CSc2nnc(C(C)C)n2C)cc1 | - | - | - | 0 | 0 | 0
Cc1occc1C(=O)N/N=C/C1=C(N2CCOCC2)C(=C\c2ccc(Cl)cc2Cl)/CC1 | 0 | 0 | 77 | 0 | 0 | 0
Cc1ccc(NC(=O)CCl)c(C)c1 | 3.5 | 0 | 0 | 0 | 0 | 0
O=C(NCC[C@@H]1CC[C@@H](NS(=O)(=O)Cc2ccccc2)[C@@H](CO)O1)C1CC1 | - | - | - | - | - | 0
O=C(COc1ccc2ccc(=O)oc2c1)N1CCN(C(=O)C2COc3ccccc3O2)CC1 (stereo not given) | - | 0 | 0 | 0 | 0 | 0
C=CCOC(=O)c1sc(NC(=O)c2ccco2)nc1C | 0 | 0 | 0 | 78.5 | 0 | 0
CSCCNC(=O)C1(C)CCN1C(=O)CCc1ccccc1 (stereo not given) | - | - | - | - | - | 0
CCOc1cccc(NC(=O)C2CC(=O)N(C)C(=Nc3ccccc3)S2)c1 (stereo not given) | 0 | 0 | 75.4 | 0 | 0 | 0
Cc1ccc(CNC(=O)CN(C)C2=NS(=O)(=O)c3ccccc32)cc1 | - | 0 | 0 | - | 0 | 0
CC1(C(=O)Nc2ccc3c(c2)OCCO3)CN(S(C)(=O)=O)CC(=O)N1CCCn1ccnc1 (stereo not given) | - | - | - | - | - | 0
CCC(C)NC(=O)CSc1nnc(-c2cc(-c3ccc(C)cc3)nc3ccccc23)n1N (stereo not given) | 0 | 0 | 86 | 0 | 0 | 0
O=[N+]([O-])c1cc2cccnc2c2ncccc12 | 0 | - | - | 0 | 0 | 0
COc1ccc(N(C(=O)Cc2cccs2)C2C=CS(=O)(=O)C2)cc1 (stereo not given) | 3.14 | 0 | 0 | 0 | 0 | 0
O=C(CC1CC2CCC1C2)N1CCN(S(=O)(=O)c2ccc(F)cc2)CC1 (stereo not given) | - | - | - | - | - | 0
COc1ccccc1/C=C/C(=O)Nc1ccc2c(c1)CCC2 | 0 | 0 | 72 | 0 | 0 | 0
COC(=O)Cn1c2ccccc2c2nc3ccccc3nc21 | - | 0 | 98 | 0 | 0 | 0
CCCOc1ccc(C(F)(F)F)cc1NC(=O)c1cc(C)on1 | - | 0 | 72 | - | 0 | 0
CCN(CC(=O)Nc1c(F)cccc1F)C(=O)CCNS(=O)(=O)c1ccccc1C(F)(F)F | - | 0 | 0 | 0 | 0 | 0
CCCCn1c(N)c(N(CC(C)C)C(=O)C2CCN(S(=O)(=O)c3ccc(C)c(C)c3)CC2)c(=O)[nH]c1=O | - | 0 | 0 | 0 | 0 | 0
COC(=O)COc1cc(Br)c(/C=C2/SC(=O)N(CC(=O)N3CCCC3)C2=O)cc1OC | 0 | 0 | 82 | 0 | 0 | 0
CCCCN(CCCC)S(=O)(=O)c1ccc(C(=O)Nc2nnc(COC)o2)cc1 | 0 | - | - | 88 | 0 | 0
CCOC(=O)c1c(S(=O)(=O)NCC(=O)Nc2ccccc2)c(C)n(C)c1C | - | 0 | 0 | 0 | 0 | 0
N#Cc1cccc(C(=O)C(=O)N2CCN(c3ccccc3)CC2)c1 | - | - | - | - | - | 0
Cc1ccccc1C(=O)N1CCN(c2ccc(NC(=O)c3cccnc3Cl)cc2)CC1 | 0 | 0 | 76 | 0 | 0 | 0
CO[C@@H]1CN(C)C(=O)c2ccc(NS(=O)(=O)c3c(C)noc3C)cc2OC[C@@H](C)NC[C@@H]1C | - | - | - | - | - | 0
SMILES | Ins promoter up | SR-BI DiI-HDL act | SR-BI HDL uptake | Calb FLC | MIN6 prolif | m5-HT2A agonist
CCOC(=O)C1=NN(C(=O)c2ccccc2)C(O)(c2ccc(C)cc2)C1 (stereo not given) | 0 | 0 | 0 | 0 | 0 | 0
CC(C)c1ccc(NC2CCCN(C(=O)c3n[nH]c4c3CCC4)C2)cc1 (stereo not given) | - | 0 | 0 | 0 | 0 | 0
O=c1c2c([nH]n1-c1ccccc1)C[C@@H](C1CCCCC1)O[C@H]2c1ccc(F)cc1 | - | - | - | - | - | 0
CCn1ncc(Br)c1C(=O)Nc1sc2c(c1C(N)=O)CCC2 | 3.5 | 0 | 0 | 0 | 0 | 0
COc1cc2c(cc1NC(=O)C1CCCO1)oc1ccccc12 (stereo not given) | 0 | 0 | 76.1 | 0 | 0 | 0
O=C(Cc1cccc(NC(=O)C2CCCN(C(=O)CCc3ccccc3)C2)c1)Nc1cccc(C(=O)N2CCCC2)c1 (stereo not given) | - | 0 | 78 | - | 0 | 0
Cc1ccc(NC(=O)CCNS(=O)(=O)c2cccc3nsnc23)cc1 | 0 | 0 | 0 | 0 | 0 | 0
COc1ccc2cc(C(=O)N/N=C/c3sc4ccccc4c3O)ccc2c1 | - | 0 | 95.9 | 0 | 0 | 0
CCOc1ccc(-c2c(C(=O)N/N=C/c3c[nH]c4ccccc34)nnn2-c2nonc2N)cc1 | - | 0 | 88.1 | 0 | 0 | 0
O=C(N/N=C/c1cn[nH]c1-c1ccc(Cl)cc1)c1ccc([N+](=O)[O-])cc1 | 0 | 0 | 95 | 0 | 0 | 0
Cc1ccc(C2(c3noc(CN4CCC(c5ccncc5)CC4)n3)CCCC2)cc1 | - | 0 | 0 | 119.3 | 0 | 0
O=C(Nc1ccc(S(=O)(=O)NC2=NCCCCC2)cc1)C1COc2ccccc2O1 (stereo not given) | 0 | - | - | 0 | 0 | 0
COC(=O)N/N=C/c1ccc(-c2cc(Cl)cc(Cl)c2)o1 | 0 | 0 | 0 | 78.9 | 0 | 0
COC(=O)c1ccc2c(=O)n(CCN3CCOCC3)c(SCC(=O)C(C)(C)C)nc2c1 | - | 0 | 0 | 0 | 0 | 0
Cc1nn(-c2ccccc2)c(Cl)c1/C=C(\C#N)C(=O)NC(C)C | 0 | 0 | 0 | 0 | 0 | 0
CCCCN(C(=O)c1c(CC)noc1C)c1c(N)n(CCC)c(=O)[nH]c1=O | - | 0 | 0 | 0 | 0 | 0
Cc1ccc(OCC(=O)NNC(=S)NC(=O)C2CC2)c(C)c1 | - | 0 | 0 | 103 | 0 | 0
COc1ccc(NC(=O)C2CCN(S(=O)(=O)c3ccc(OC)c(OC)c3)CC2)cc1 | - | 0 | 0 | 0 | 0 | 0
COCCCN1C(=O)C(=O)/C(=C(/O)c2ccc(OCC(C)C)cc2C)C1c1cccnc1 (stereo not given) | 0 | 0 | 0 | 106 | 0 | 0
COc1cc2c(cc1NC(=S)Nc1ccccc1C)oc1ccccc12 | 0 | 0 | 0 | 0 | 0 | 0
CC1(C)CC(=O)c2cc(OCC(=O)N3CCN(c4ccccc4F)CC3)ccc2O1 | 0 | 0 | 0 | 0 | 0 | 0
Cc1ccc(N2CC(C(=O)Nc3cccc(S(=O)(=O)N4CCOCC4)c3)CC2=O)cc1 (stereo not given) | - | - | - | - | - | 0
COCCN(C(=O)CSc1ncccn1)c1c(N)n(Cc2ccccc2)c(=O)[nH]c1=O | - | 0 | 0 | 0 | 0 | 0
Cc1oc(-c2cccs2)nc1CN1CCN(Cc2ccc(F)c(F)c2)C(CCO)C1 (stereo not given) | 0 | - | - | 84 | 0 | 0
COc1ccccc1/C=C/C(=O)Nc1cccc(S(=O)(=O)N2CCOCC2)c1 | - | 0 | 85 | - | 0 | 0
CCOc1ccc(NC(=O)CN2CCC(n3cnc4cc(F)ccc43)CC2)cc1 | 0 | 0 | 0 | 0 | 0 | 0
CCC(C(=O)OCC(=O)Nc1cccc(S(=O)(=O)NC2=NCCCCC2)c1)c1ccccc1 (stereo not given) | 3.98 | - | - | ? | 0 | -
O=C(C[C@@H]1C/C=C\CC[C@H](Cc2ccc(F)cc2)C(=O)OC[C@@H]2CCCN2C1=O)N[C@H](CO)Cc1ccccc1 | - | 0 | 0 | - | 0 | 0
Oc1nc(Nc2ccccc2)sc1/C=C1\C=Nc2ccccc21 | 0 | - | - | 90.9 | 0 | 0

Bioassay records deposited in PubChem BioAssay by several laboratories.
